Assay results from ChEMBL document CHEMBL1135218, “Structure-based design, synthesis, and biological evaluation of irreversible human rhinovirus 3C protease inhibitors. Part 7: structure-activity studies of bicyclic 2-pyridone-containing peptidomimetics” (Bioorg Med Chem Lett, 2002).

Legend:
HeLa [1] = experiment: (§1) Tested for antirhinoviral activity of compound against HRV 87 infected H1HeLa cells; Cytotoxicity at > 10 uM; assay type: functional; settings: Homo sapiens
HeLa [2] = experiment: (§2) Tested for antirhinoviral activity of compound against HRV 2 infected H1HeLa cells; Cytotoxicity at > 10 uM; assay type: functional, cell-based; settings: Homo sapiens
HeLa [3] = experiment: Cytotoxic concentration against uninfected H1HeLa cell line; assay type: functional; settings: Homo sapiens
HeLa [4] = experiment: (§3) Tested for antirhinoviral activity of compound against HRV 39 infected H1HeLa cells; Cytotoxicity at > 10 uM; assay type: functional, cell-based; settings: Homo sapiens
HeLa [5] = experiment: (§4) Tested for antirhinoviral activity of compound against HRV 16 infected H1HeLa cells; Cytotoxicity at > 10 uM; assay type: functional, cell-based; settings: Homo sapiens
HeLa [6] = experiment: as §1; assay type: functional, cell-based; settings: Homo sapiens
[7] = target: T1, Human rhinovirus A protease (Human rhinovirus sp.) (UniProt Q4U254); experiment: The compound was tested for the inhibitory activity against human rhinovirus-14 3C Protease
T1 sequence (whole entry): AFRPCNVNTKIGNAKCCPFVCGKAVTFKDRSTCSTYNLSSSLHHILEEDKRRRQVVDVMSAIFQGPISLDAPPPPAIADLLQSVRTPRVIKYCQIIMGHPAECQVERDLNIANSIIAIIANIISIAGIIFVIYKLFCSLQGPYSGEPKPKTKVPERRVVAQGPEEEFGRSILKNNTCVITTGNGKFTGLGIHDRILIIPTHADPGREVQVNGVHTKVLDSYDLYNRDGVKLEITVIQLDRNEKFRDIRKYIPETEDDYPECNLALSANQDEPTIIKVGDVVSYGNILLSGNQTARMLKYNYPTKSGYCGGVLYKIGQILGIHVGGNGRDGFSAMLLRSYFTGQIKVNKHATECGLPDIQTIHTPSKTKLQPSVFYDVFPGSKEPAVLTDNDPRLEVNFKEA
Method in brief: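 HRV-14 3C protease was exposed to the irreversible inhibitor. Inactivation was expressed as the second-order rate constant kobs/[I] in M-1 s-1.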

HeLa [8] = experiment: (§5) Tested for antirhinoviral activity of compound against HRV 25 infected H1HeLa cells; Cytotoxicity at > 10 uM; assay type: functional, cell-based; settings: Homo sapiens
HeLa [9] = experiment: (§6) Tested for antirhinoviral activity of compound against HRV 3 infected H1HeLa cells; Cytotoxicity at > 10 uM; assay type: functional; settings: Homo sapiens
HeLa [10] = experiment: Tested for antirhinoviral activity of compound against HRV 9 infected H1HeLa cells; assay type: functional, cell-based; settings: Homo sapiens
HeLa [11] = experiment: Tested for antirhinoviral activity of compound against HRV 9 infected H1HeLa cells; Cytotoxicity at > 10 uM; assay type: functional; settings: Homo sapiens
HeLa [12] = experiment: as §4; assay type: functional; settings: Homo sapiens
HeLa [13] = experiment: as §6; assay type: functional, cell-based; settings: Homo sapiens
HeLa [14] = experiment: (§7) Tested for antirhinoviral activity of compound against HRV 14 infected H1HeLa cells; Cytotoxicity at > 10 uM; assay type: functional; settings: Homo sapiens
HeLa [15] = experiment: (§8) Tested for antirhinoviral activity of compound against HRV 10 infected H1HeLa cells; Cytotoxicity at > 10 uM; assay type: functional, cell-based; settings: Homo sapiens
HeLa [16] = experiment: as §3; assay type: functional; settings: Homo sapiens
HeLa [17] = experiment: as §8; assay type: functional; settings: Homo sapiens
HeLa [18] = experiment: Compound was tested for the antirhinoviral activity against human rhinovirus (HRV-14) infected H1HeLa cells; assay type: functional, cell-based
HeLa [19] = experiment: as §7; assay type: functional, cell-based; settings: Homo sapiens
HeLa [20] = experiment: as §2; assay type: functional; settings: Homo sapiens
HeLa [21] = experiment: as §5; assay type: functional; settings: Homo sapiens

CCOC(=O)/C=C/[C@H](C[C@@H]1CCNC1=O)NC(=O)[C@@H]1CCc2ccc(NC(=O)c3cc(C)on3)c(=O)n21
EC90 (HeLa [1]): 110 nM | EC50 (HeLa [2]): 37 nM | CC50 (HeLa [3]): > 10000 nM | EC50 (HeLa [4]): 16 nM | EC50 (HeLa [5]): 72 nM | EC50 (HeLa [6]): 58 nM | K obs / 1 [7]: 177000 M⁻¹ s⁻¹ | EC50 (HeLa [8]): 162 nM | EC90 (HeLa [9]): 133 nM | EC50 (HeLa [10]): 121 nM | EC90 (HeLa [11]): 257 nM | EC90 (HeLa [12]): 303 nM | EC50 (HeLa [13]): 43 nM | EC90 (HeLa [14]): 298 nM | EC50 (HeLa [15]): 41 nM | EC90 (HeLa [16]): 152 nM | EC90 (HeLa [17]): 175 nM | EC50 (HeLa [18]): 162 nM | EC50 (HeLa [19]): 162 nM | EC90 (HeLa [20]): 119 nM | EC90 (HeLa [21]): 616 nM

CCOC(=O)/C=C/[C@H](CCC(N)=O)NC(=O)[C@@H]1CS[C@H]2CC[C@H](NC(=O)OCc3ccccc3)C(=O)N21
CC50 (HeLa [3]): > 10000 nM | K obs / 1 [7]: 26 M⁻¹ s⁻¹ | EC50 (HeLa [18]): > 10000 nM

CCOC(=O)/C=C/[C@H](CCC(N)=O)NC(=O)[C@@H]1CCc2ccc(NC(=O)OCc3ccccc3)c(=O)n21
CC50 (HeLa [3]): > 100000 nM | K obs / 1 [7]: 4540 M⁻¹ s⁻¹ | EC50 (HeLa [18]): 9000 nM

CCOC(=O)/C=C/[C@H](CCC(N)=O)NC(=O)Cn1cccc(NC(=O)OCc2ccccc2)c1=O
CC50 (HeLa [3]): > 10000 nM | K obs / 1 [7]: 348 M⁻¹ s⁻¹ | EC50 (HeLa [18]): > 10000 nM

CCOC(=O)/C=C/[C@H](CCC(N)=O)NC(=O)[C@H](Cc1ccccc1)n1cccc(NC(=O)OCc2ccccc2)c1=O
CC50 (HeLa [3]): 50000 nM | K obs / 1 [7]: 114000 M⁻¹ s⁻¹ | EC50 (HeLa [18]): 33 nM
